According to ChEMBL document CHEMBL4145534, “Computer-aided insights into receptor-ligand interaction for novel 5-arylhydantoin derivatives as serotonin 5-HT7 receptor agents with antidepressant activity” (Eur J Med Chem, 2018):

Key:
D(2) dopamine receptor = D(2) dopamine receptor (Homo sapiens, UniProt P14416); assay: Displacement of [3H]-raclopride from human D2L receptor expressed in HEK293 cell membranes after 1 hr by Microbeta scintillation counting method
[1] = biological target: T1, 5-hydroxytryptamine receptor 1A (Homo sapiens, UniProt P08908); assay: Displacement of [3H]-8-OH-DPAT from human 5HT1AR expressed in HEK293 cell membranes after 1 hr by Microbeta scintillation counting method
T1 sequence (P08908 whole entry): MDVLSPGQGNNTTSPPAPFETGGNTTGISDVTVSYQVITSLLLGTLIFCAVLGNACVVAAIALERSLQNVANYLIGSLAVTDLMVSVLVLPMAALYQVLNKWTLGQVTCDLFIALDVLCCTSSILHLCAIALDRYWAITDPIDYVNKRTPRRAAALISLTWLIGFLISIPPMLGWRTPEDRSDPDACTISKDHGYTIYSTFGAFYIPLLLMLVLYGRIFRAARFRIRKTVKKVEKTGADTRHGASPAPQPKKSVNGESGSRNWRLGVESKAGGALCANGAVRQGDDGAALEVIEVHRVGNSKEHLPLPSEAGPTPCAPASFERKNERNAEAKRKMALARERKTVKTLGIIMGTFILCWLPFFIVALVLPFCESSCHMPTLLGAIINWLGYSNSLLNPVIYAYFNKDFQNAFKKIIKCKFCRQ

[2] = biological target: 5-hydroxytryptamine receptor 7 (Homo sapiens, UniProt P34969); assay: Displacement of [3H]-5-CT from human 5HT7BR expressed in HEK293 cell membranes after 1 hr by Microbeta scintillation counting method
Sequence of 5-hydroxytryptamine receptor 7 (P34969 whole entry): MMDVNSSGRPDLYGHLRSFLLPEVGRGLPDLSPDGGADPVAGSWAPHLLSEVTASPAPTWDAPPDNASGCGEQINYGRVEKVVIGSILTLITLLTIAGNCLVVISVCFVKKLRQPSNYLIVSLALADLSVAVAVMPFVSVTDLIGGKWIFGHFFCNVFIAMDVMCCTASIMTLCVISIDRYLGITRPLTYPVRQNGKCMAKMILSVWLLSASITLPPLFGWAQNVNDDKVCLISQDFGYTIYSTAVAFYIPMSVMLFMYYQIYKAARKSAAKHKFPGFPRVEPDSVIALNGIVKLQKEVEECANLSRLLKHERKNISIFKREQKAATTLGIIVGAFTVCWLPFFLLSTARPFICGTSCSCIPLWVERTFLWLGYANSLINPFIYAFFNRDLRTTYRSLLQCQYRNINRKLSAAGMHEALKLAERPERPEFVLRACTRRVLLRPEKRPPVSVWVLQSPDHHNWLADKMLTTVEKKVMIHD

[3] = biological target: T2, Adrenergic receptor alpha-1 (Rattus norvegicus, UniProt P15823+P23944+P43140); assay: Displacement of [3H]-prazosin from alpha1-adrenergic receptor in rat brain cortex after 30 mins by Microbeta scintillation counting method
T2 sequence (P15823 whole entry): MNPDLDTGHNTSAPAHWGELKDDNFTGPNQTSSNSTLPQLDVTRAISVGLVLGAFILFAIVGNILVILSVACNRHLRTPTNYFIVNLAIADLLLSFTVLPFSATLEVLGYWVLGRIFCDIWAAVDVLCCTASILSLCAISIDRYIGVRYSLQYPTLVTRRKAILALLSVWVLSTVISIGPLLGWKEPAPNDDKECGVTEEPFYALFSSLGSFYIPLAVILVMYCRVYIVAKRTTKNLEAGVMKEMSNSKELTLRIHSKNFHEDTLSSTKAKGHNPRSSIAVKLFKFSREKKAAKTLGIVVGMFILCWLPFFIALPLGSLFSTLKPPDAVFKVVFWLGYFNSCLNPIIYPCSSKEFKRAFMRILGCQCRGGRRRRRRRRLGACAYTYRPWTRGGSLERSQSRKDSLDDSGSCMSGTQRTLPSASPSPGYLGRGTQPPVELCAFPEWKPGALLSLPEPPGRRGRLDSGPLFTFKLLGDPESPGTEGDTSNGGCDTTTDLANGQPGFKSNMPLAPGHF
T2 sequence (P23944 whole entry): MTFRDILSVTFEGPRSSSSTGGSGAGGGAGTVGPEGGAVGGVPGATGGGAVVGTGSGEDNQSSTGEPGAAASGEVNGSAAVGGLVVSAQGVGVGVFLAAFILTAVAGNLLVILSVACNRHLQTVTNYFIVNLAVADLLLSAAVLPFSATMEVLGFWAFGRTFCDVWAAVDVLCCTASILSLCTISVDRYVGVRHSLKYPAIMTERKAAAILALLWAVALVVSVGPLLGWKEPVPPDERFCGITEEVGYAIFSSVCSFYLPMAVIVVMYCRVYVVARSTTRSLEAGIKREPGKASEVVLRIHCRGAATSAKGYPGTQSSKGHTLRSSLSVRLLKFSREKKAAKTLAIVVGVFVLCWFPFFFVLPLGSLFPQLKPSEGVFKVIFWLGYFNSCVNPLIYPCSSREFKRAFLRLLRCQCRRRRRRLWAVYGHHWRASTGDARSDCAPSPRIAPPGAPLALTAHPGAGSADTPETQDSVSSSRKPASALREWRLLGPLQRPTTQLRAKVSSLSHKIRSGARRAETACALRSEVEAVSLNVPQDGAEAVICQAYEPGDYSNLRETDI
T2 sequence (P43140 whole entry): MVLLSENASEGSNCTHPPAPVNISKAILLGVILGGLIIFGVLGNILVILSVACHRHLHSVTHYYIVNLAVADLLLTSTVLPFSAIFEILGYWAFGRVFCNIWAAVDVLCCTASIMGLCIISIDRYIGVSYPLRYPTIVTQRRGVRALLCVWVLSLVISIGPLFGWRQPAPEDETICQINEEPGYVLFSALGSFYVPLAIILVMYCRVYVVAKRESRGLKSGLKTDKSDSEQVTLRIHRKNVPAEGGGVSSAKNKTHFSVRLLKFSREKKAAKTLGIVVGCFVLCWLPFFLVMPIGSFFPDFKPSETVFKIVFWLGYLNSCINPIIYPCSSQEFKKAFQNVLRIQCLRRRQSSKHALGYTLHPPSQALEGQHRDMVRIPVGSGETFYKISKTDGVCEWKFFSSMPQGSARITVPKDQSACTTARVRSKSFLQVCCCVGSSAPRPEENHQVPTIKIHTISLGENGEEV

[4] = biological target: T3, Adrenergic receptor alpha-2 (Rattus norvegicus, UniProt P22086+P19328+P22909); assay: Displacement of [3H]-clonidine from alpha2-adrenergic receptor in rat brain cortex after 30 mins by Microbeta scintillation counting method
T3 sequence (P22086 whole entry): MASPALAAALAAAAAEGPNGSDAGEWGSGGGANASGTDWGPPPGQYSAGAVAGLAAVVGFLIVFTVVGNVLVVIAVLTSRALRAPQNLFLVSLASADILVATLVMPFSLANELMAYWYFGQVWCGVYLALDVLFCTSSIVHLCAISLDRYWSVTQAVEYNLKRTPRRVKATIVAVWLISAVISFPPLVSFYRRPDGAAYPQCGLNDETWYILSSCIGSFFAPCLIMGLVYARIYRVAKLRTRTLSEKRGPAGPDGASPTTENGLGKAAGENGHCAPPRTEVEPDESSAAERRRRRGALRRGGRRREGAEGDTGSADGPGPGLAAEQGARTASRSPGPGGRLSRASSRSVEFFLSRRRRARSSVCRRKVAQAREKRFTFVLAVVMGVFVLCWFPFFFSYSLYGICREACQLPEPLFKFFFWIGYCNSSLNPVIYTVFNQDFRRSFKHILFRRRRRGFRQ
T3 sequence (P19328 whole entry): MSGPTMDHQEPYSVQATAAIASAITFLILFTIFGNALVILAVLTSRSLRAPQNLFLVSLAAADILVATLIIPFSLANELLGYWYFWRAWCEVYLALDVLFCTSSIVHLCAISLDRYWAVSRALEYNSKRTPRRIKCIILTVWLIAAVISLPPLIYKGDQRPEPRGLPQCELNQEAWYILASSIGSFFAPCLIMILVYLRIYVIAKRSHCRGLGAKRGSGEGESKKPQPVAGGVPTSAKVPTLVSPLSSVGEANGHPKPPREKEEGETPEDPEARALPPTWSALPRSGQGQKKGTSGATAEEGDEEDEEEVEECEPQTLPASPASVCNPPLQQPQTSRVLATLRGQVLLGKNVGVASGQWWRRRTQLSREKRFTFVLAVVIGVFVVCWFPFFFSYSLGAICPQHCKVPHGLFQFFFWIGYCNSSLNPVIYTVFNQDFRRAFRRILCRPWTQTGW
T3 sequence (P22909 whole entry): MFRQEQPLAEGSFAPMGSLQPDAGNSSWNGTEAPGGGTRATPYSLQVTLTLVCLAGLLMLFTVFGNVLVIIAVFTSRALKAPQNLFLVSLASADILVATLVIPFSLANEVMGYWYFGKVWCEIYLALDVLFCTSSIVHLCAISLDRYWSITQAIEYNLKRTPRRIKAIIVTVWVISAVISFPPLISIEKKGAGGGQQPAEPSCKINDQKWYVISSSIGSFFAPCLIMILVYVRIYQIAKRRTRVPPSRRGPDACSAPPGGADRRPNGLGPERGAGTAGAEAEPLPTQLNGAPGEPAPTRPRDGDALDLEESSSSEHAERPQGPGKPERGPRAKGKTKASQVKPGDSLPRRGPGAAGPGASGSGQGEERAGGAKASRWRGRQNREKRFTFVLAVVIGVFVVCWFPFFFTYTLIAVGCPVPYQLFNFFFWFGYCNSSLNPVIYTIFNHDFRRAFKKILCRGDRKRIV

[5] = biological target: Beta-1 adrenergic receptor (Rattus norvegicus, UniProt P18090); assay: Displacement of [3H]-CGP-12177 from beta1-adrenergic receptor in rat brain cortex after 1 hr by Microbeta scintillation counting method
Sequence of Beta-1 adrenergic receptor (P18090 whole entry): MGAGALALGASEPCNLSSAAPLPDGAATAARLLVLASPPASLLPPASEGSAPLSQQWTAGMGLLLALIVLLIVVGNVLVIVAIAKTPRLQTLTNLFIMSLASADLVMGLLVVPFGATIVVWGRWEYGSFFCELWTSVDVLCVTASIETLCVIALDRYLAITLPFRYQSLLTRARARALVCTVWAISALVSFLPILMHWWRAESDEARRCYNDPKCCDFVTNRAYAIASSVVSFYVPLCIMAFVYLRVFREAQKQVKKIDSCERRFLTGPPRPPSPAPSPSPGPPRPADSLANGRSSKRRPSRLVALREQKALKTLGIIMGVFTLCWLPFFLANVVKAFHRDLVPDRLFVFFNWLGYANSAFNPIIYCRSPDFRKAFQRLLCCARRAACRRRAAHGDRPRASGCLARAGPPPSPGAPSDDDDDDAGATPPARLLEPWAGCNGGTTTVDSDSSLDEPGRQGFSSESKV

Mus musculus [6] = assay: Antidepressant like activity in Swiss albino mouse assessed as immobility time at 5 mg/kg, ip administered 60 mins prior to test and measured last 4 mins of 6 mins test by forced swimming test (reference value: 159.78 to 183.56 secs); format: functional
Mus musculus [7] = assay: Antidepressant like activity in Swiss albino mouse assessed as immobility time at 10 mg/kg, ip administered 60 mins prior to test and measured last 4 mins of 6 mins test by forced swimming test (reference value: 159.78 to 183.56 secs); format: functional
Mus musculus [8] = assay: Antidepressant like activity in Swiss albino mouse assessed as immobility time at 20 mg/kg, ip administered 60 mins prior to test and measured last 4 mins of 6 mins test by forced swimming test (reference value: 159.78 to 183.56 secs); format: functional
Mus musculus [9] = assay: Anxiolytic-like activity in Swiss albino mouse assessed as number of punished crossings at 5 mg/kg, ip administered 60 mins prior to test and measured post 3 secs of electric shock by four-plate test (reference value: 3.8 to 4 /min); format: functional
Mus musculus [10] = assay: Anxiolytic-like activity in Swiss albino mouse assessed as number of punished crossings at 10 mg/kg, ip administered 60 mins prior to test and measured post 3 secs of electric shock by four-plate test (reference value: 3.8 to 4 /min); format: functional
Mus musculus [11] = assay: Anxiolytic-like activity in Swiss albino mouse assessed as number of punished crossings at 20 mg/kg, ip administered 60 mins prior to test and measured post 3 secs of electric shock by four-plate test (reference value: 3.8 to 4 /min); format: functional
Mus musculus [12] = assay: Effect on spontaneous locomotor activity in Swiss albino mouse at 10 mg/kg, ip administered 60 mins prior to test and measured for 3 to 6 mins; format: ADME, organism-based; conditions: in vivo
Summary of the method: (§1)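 Male Swiss Albino mice given compound or vehicle (1% Tween 80, 10 ml/kg) i.p. 60 min before test. Each mouse placed alone in a cage for 30 min habituation. Ambulation (photobeam channel crossings) then recorded over a 3–6 min session. Means ± SEM.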

Mus musculus [13] = assay: Effect on spontaneous locomotor activity in Swiss albino mouse at 20 mg/kg, ip administered 60 mins prior to test and measured for 3 to 6 mins; format: ADME, organism-based; conditions: in vivo; summary of the method: as §1

Sequence of D(2) dopamine receptor (P14416 whole entry): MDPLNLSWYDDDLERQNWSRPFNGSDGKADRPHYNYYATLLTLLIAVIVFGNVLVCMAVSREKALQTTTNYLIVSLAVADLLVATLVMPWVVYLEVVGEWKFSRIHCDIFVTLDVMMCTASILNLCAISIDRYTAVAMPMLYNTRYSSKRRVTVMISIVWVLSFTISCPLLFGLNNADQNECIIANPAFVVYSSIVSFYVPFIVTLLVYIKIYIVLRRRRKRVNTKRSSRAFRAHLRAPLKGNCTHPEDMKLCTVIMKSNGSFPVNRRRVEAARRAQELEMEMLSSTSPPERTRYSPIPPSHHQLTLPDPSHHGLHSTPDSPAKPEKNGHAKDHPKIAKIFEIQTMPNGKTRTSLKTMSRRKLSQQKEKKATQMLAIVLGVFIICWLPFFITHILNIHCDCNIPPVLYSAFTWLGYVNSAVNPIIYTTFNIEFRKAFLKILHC

SMILES: COc1ccccc1N1CCN(CC(O)CN2C(=O)NC(C)(c3ccc(Cl)cc3)C2=O)CC1.Cl (racemic)
- Ki (D(2) dopamine receptor): 366 nM
- Ki [1]: 109 nM
- Ki [2]: 20 nM
- Ki [3]: 268 nM
- Ki [4]: > 10 µM

SMILES: COc1ccccc1N1CCN(CC(O)CN2C(=O)NC(C)(c3ccc(C)cc3)C2=O)CC1 (racemic)
- Ki (D(2) dopamine receptor): 876 nM
- Ki [1]: 184 nM
- Ki [2]: 50 nM

SMILES: COc1ccccc1N1CCN(CC(O)CN2C(=O)NC(C)(c3ccccc3)C2=O)CC1.Cl (racemic)
- Ki (D(2) dopamine receptor): 1030 nM
- Ki [1]: 421 nM
- Ki [2]: 10 nM
- Ki [3]: 308 nM
- Ki [5]: > 10 µM
- Time (Mus musculus [6]): 182.89 s
- Time (Mus musculus [7]): 121.38 s
- Time (Mus musculus [8]): 66.11 s
- Activity (Mus musculus [9]): 3 min⁻¹
- Activity (Mus musculus [10]): 4.7 min⁻¹
- Activity (Mus musculus [11]): 4.3 min⁻¹
- Activity (Mus musculus [12]): Non-Toxic
- Activity (Mus musculus [13]): Non-Toxic

SMILES: COc1ccc(C2(C)NC(=O)N(CC(O)CN3CCN(c4ccccc4C#N)CC3)C2=O)cc1 (racemic)
- Ki [1]: 219 nM

SMILES: COc1ccccc1N1CCN(CC(O)CN2C(=O)NC(c3ccccc3)(c3ccccc3)C2=O)CC1 (racemic)
- Ki (D(2) dopamine receptor): 497 nM
- Ki [1]: 197 nM
- Ki [2]: 566 nM
